# APJ ag = agonists of human apelin receptor APJ, primary screen, CHO-K1 cells, PathHunter beta-arrestin, luminescence | P35414 | 0% DMSO wells, 100% apelin | activation, % at 20 µM | hit rate 0.11% among 330,000 | AID 2520, 2010;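 active means activation more than six SD over the plate average, tested at 20 µM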;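 further: 0% = DMSO alone and 100% = apelin-13 at 10 nM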
# Target sequence (P35414 whole entry, looked up): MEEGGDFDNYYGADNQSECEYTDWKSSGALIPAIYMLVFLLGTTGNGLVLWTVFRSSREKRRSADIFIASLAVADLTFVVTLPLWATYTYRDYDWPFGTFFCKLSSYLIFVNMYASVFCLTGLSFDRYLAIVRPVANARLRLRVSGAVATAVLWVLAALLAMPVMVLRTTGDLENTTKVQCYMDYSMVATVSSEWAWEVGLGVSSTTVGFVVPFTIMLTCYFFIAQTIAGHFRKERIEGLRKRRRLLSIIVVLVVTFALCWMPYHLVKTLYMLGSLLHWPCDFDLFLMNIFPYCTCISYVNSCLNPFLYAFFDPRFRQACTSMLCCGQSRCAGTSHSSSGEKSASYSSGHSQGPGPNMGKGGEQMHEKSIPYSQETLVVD
#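 Assay system – PathHunter CHO-K1 APJ (AGTRL-1) beta-arrestin reporter cells · Compound – one dose, 20 µM compound, 1% DMSO · Timing – compound 90 min 25 °C, reagent 1 h · Measured by – luminescence from split beta-galactosidase complementation, Galacton Star/Emerald II substrate · Measure – beta-arrestin recruitment to APJ as agonist activity, luminescent signal · Benchmarks – DMSO vs Apelin-13 10 nM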
# CXCR6 block = CXCR6 receptor inhibitors, primary screen, cell-based, beta-arrestin, luminescence, CHO-K1 PathHunter, 1536-well | C-X-C chemokine receptor type 6 (Homo sapiens), O00574 | inhibition, % at 20 µM | hit rate 0.36% among 360,000 | AID 602244, 2012; in the data active means inhibition above about 34%, passing the limit was not always enough;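 further: antagonist mode with CXCL16 agonist at 10 nM final; 0% = 10 nM CXCL16 with DMSO and 100% = unstimulated wells without agonist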
# CCR6 antag = CCR6 receptor antagonists, primary screen, cell-based, CHO-K1, luminescence, beta-arrestin, uHTS; C-C chemokine receptor type 6 (Homo sapiens), P51684; CHO-K1 CCR6 PathHunter beta-arrestin, CCL20-stimulated; inhibition, % at 20 µM; hit rate 0.49% among 340,000; AID 493098, 2011;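 active means compounds whose inhibition of the agonist-driven luminescence signal at 20 µM reaches about 50%, limit read from the data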;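 further: cells stimulated with CCL20 at 14 nM final; plate controls were DMSO with CCL20 for no effect and DMSO without agonist for full effect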
# APJ antag = antagonists of human apelin receptor APJ, primary screen, CHO-K1 cells, beta-arrestin complementation, luminescence | P35414 | inhibition, % at 20 µM | hit rate 0.32% among 330,000 | AID 2521, 2010;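 active means inhibition above about 40% at 20 µM, limit read from the data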;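 further: cells challenged with 10 nM apelin-13 agonist together with compound; plate controls were apelin-13 plus DMSO wells for no effect and DMSO wells lacking apelin-13 for full effect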
# APOBEC3A inh = APOBEC3A ssDNA deaminase inhibitors, primary screen, selectivity assay for APOBEC3G inhibitor project, biochemical, FAM/TAMRA oligo cleavage fluorescence. DNA dC->dU-editing enzyme APOBEC-3A (Homo sapiens), P31941. recombinant A3A, FAM/TAMRA ssDNA deamination fluorescence. inhibition, % at 20 µM. hit rate 0.41% among 330,000;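 active means at least 40% inhibition at 20 µM here, with at most 30% in a related deaminase screen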;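 further: plate controls were A3A with DMSO for no effect and wells lacking A3A enzyme for full effect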
# Target sequence (P31941 whole entry, looked up): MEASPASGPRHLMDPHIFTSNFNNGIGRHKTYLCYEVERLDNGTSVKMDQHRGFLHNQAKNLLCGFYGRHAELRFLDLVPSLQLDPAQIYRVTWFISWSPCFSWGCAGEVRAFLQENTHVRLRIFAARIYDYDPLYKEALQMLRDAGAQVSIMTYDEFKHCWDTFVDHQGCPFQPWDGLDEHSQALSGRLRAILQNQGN
# A3G deaminase = APOBEC3G DNA deaminase inhibitors, primary screen, biochemical, fluorescence, single-stranded DNA substrate, uHTS; DNA dC->dU-editing enzyme APOBEC-3G (Homo sapiens), Q9HC16; recombinant A3G, ssDNA deamination FAM/TAMRA fluorescence; inhibition, % at 20 µM; hit rate 0.28% among 330,000;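 active means inhibition of at least 40% at 20 µM, with no more than 30% in the related APOBEC3A deaminase screen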;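 further: plate controls were DMSO wells with A3G for no effect and wells lacking A3G enzyme for full effect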
# APJ antag conf = APJ antagonists blocking beta-arrestin recruitment, confirmation, cell-based, luminescence, single concentration, uHTS hits | shares compounds with APJ antag | antagonist mode | inhibition, % at 20 µM | hit rate 66% among 950 | AID 2766, 2010; in the data active means inhibition above about 50%
# A3A conf = APOBEC3A deaminase inhibitors, retest, confirmation, selectivity assay for APOBEC3G inhibitor project, biochemical, single concentration, fluorescence readout. shares compounds with APOBEC3A inh. recombinant A3A, ssDNA deaminase UDG fluorescence assay. inhibition, % at 20 µM. hit rate 63% among 1,400;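 active means inhibition reaching a set limit, 80% of the first screen's cutoff, at 20 µM in any replicate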;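 further: plate controls were DMSO wells with A3A for no effect and wells lacking A3A enzyme for full effect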
# APOBEC3G confirm = APOBEC3G deaminase inhibitor retest, confirmation, biochemical, fluorescence, single-stranded DNA substrate, single concentration | recombinant A3G ssDNA deaminase, UDG/FAM-TAMRA fluorescence | shares compounds with A3G deaminase | inhibition, % at 20 µM | hit rate 72% among 890;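 active means inhibition reaching a set limit in any replicate at 20 µM, the limit being 80% of the first screen's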
# UDG A3G counter = E. coli UDG inhibitors, confirmation, counter-screen for APOBEC3G inhibitor project, biochemical, single concentration, fluorescence, FAM/TAMRA oligo; shares compounds with A3G deaminase; UDG counterscreen; inhibition, % at 20 µM; 710 tested, under 10 active;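 active means compounds giving 40% or more inhibition at 20 µM in any one of the three replicates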;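 further: plate controls were DMSO wells with UDG and oligo for no effect and DMSO wells lacking both for full effect; inhibitors lower the FAM signal released by uracil excision and alkaline cleavage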
# The depositor's hits bear a star; nt = no result given. Only some compounds are listed: those with a hit (about 1.4% of all), similar ones and a draw of the others.
SMILES,APJ ag,CXCR6 block,CCR6 antag,APJ antag,APOBEC3A inh,A3G deaminase,APJ antag conf,others
Cn1c(CC(=O)NN)c(Sc2ccccc2)c2ccccc21,0,-4,10,12,1,-7,nt,
Cc1noc(C)c1C(=O)NNc1ccc(C(C)C)cc1,-20,-3,27,47*,-2,46*,102*,APOBEC3G confirm=15;UDG A3G counter=-2
CC(C)C(=O)Nc1cccc(C(=O)OCC(=O)c2ccc(Cl)cc2Cl)c1,-5,2,36,49*,-1,1,50*,
CCSc1nc2sc3c(c2c(=O)n1C1CCCCC1)CCN(C)C3,nt,8,4,nt,nt,nt,nt,
Cc1cscc(C)c1=S,nt,0,nt,nt,nt,nt,nt,
CN(C)c1ccc(/C=C2/NC(=O)NC2=O)cc1,-1,14,4,3,-1,-3,nt,
Cn1cccc1/C=C(/C#N)C(N)=S,-9,8,29,41*,-6,-10,58*,
O=C(c1ccco1)C(O)c1ccco1 (stereo unspecified),-13,34,58*,52*,6,-4,98*,
Cc1cc(C)n2nc(C(=O)OCC(=O)N(CC(C)C)C3CCS(=O)(=O)C3)nc2n1 (stereo unspecified),-2,0,4,5,-3,-6,nt,
O=C(NNc1ccc(O)cc1)c1ccc(Br)cc1,-15,70*,101*,86*,-3,53*,139*,APOBEC3G confirm=19;UDG A3G counter=-2
CCCOc1ccc(C(=O)NNC(=S)NC(=O)CC)cc1,-9,48*,78*,54*,-1,48*,94*,APOBEC3G confirm=6;UDG A3G counter=-2
O=C(CN1CCCC1)Nc1c(C(=O)C2CC2)oc2ccccc12,0,5,14,9,-5,-10,nt,
Cc1cc(C)nc(SCc2cc(=O)c(OC(=O)c3ccc(S(=O)(=O)N(C)C)cc3)co2)n1,0,6,5,12,-8,-10,nt,
O=C(COC(=O)c1cccc(O)c1)NCc1ccc2c(c1)OCO2,-5,-7,5,-3,-2,-8,nt,
CC(c1ccccc1)N1C(=O)OC(C)(C)C1(C)O (stereo unspecified),4,0,1,72*,-2,-2,8,
O=C(Cn1nnc2ccccc21)OCC(=O)c1ccc(Cl)c(Cl)c1,-9,25,73*,91*,41*,0,111*,A3A conf=1
COc1ccc2nc(NC(=S)N(C)C)sc2c1,-9,35,45,51*,2,61*,44,APOBEC3G confirm=69*;UDG A3G counter=-5
Cn1c(=O)c2c(nc(N3CCNCC3)n2Cc2cccc3ccccc23)n(C)c1=O,-17,47*,62*,57*,-3,-6,99*,
COc1ccccc1NC(=O)CSc1nnc(CNC(=O)c2ccco2)n1C,-2,1,1,13,-2,-10,nt,
O=C(N/N=C/c1cc(Br)cc(Br)c1O)c1ccncc1,1,nt,-9,-42,-3,-9,nt,
COc1cc(C(=O)Nc2nc(C)cc(C)n2)cc(OC)c1OC,1,-13,11,1,1,-2,nt,
O=C1C=C(c2n[nH]nc2-c2ccccc2)C[C@@H](c2ccc(F)cc2)C1,nt,3,nt,nt,nt,nt,nt,
COc1cc(/C=C2\SC(=S)N(Nc3ccccc3)C2=O)ccc1O,-7,51*,74*,56*,-5,-4,97*,
COc1cc(Cl)cc(/C=C/c2ccc3cccc(O)c3n2)c1OC,-8,40,41,41*,-1,-1,37,
CC(O)(c1cccc(F)c1)c1nc(-c2cnc3ccccc3c2)cs1 (stereo unspecified),nt,-5,nt,nt,nt,nt,nt,
SMILES,APJ ag,CXCR6 block,CCR6 antag,APJ antag,APOBEC3A inh,A3G deaminase,APJ antag conf,others
CCN1CCN(S(=O)(=O)c2ccc(Cl)c(C(=O)Nc3ccc(OC(F)F)cc3)c2)CC1,-4,0,11,-3,-5,-3,nt,
COc1ccc(/C=C2/C(=O)N(c3ccccc3)N=C2C)cc1OC,0,7,16,47*,-5,-6,7,
Cn1nc(C(F)(F)F)c2cc(C(=O)O)sc21,-3,-17,12,15,-2,-3,nt,
OC1CN=C2CCCc3c2n(c2ccc(Cl)cc32)C1 (stereo unspecified),-11,52*,68*,61*,2,-4,101*,
COc1ccc(CC(=O)NCc2n[nH]c(=S)n2-c2cccc(C)c2)cc1,-2,-13,-8,4,-6,3,nt,
O=C(Oc1coc(CSc2ncccn2)cc1=O)c1cccc([N+](=O)[O-])c1,2,2,1,22,3,2,nt,
COc1ccccc1NS(=O)(=O)c1cc([N+](=O)[O-])ccc1N/N=C/c1c[nH]c2ccccc12,-9,39,50*,56*,-1,-4,91*,
COC(=O)C1(C)CCCC2(C)c3cc(OC)ccc3C(=O)C(Br)C12 (stereo unspecified),nt,-2,nt,nt,nt,nt,nt,
Cc1[nH]c2ccccc2c1Cc1nnc(SCc2ccccc2)o1,-4,6,1,48*,-1,-6,31,
COc1cc(/C=C2/C(=O)N(c3cccc(Br)c3)N=C2C)cc(OC)c1O,-10,59*,72*,54*,-2,-4,82*,
CCN(CC)c1ccc(N=C2C(=O)Nc3ccccc32)cc1,-2,25,26,6,-5,2,nt,
O=C1C(=Cc2ccc(Cl)cc2)Cc2ccccc21,nt,2,nt,nt,nt,nt,nt,
C/C(=N\NC(=O)c1cc2ccccc2cc1O)c1ccccn1,-20,18,20,44*,-6,-5,30,
